Data: ChEMBL document CHEMBL2331334, “Hybrid furoxanyl N-acylhydrazone derivatives as hits for the development of neglected diseases drug candidates” (Eur J Med Chem, 2013)
≈ marks a conversion by molar mass, not a printed value.

What was measured:
[1] = tested on: Trypanosoma cruzi; assay: Trypanosomicidal activity against axenic epimastigote stage of Trypanosoma cruzi Tulahuen 2 assessed as growth inhibition; assay type: functional, organism-based
Outline: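 Tulahuen 2 epimastigotes grown axenically at 28 °C in BHI-tryptose with 5% FCS, harvested late log phase, 3×10^6/mL in 24-well plates. Compound added from DMSO stock (≤1% DMSO). Growth as A590 at day 0 and day 5; % inhibition from blank-corrected absorbances; ID50 = concentration halving absorbance relative to untreated controls.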

[2] = tested on: Mycobacterium tuberculosis; assay: Antimycobacterial activity against Mycobacterium tuberculosis H37Rv assessed as growth inhibition after 5 days by MTT assay; assay type: functional; conditions: 120 h
Outline: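 MTB inoculum made from 20–30-day slant growth in Tween 80/0.2% BSA, adjusted to McFarland No. 1, then diluted in 7H9GC broth (Middlebrook 7H9, glycerol, Casitone, OADC). Final inoculum about 1.2 × 10^6 CFU/mL. Compounds taken from DMSO stock to final 0.4–25 in broth, with a DMSO control. Plates run 5 days at 37 °C, then tetrazolium (MTT)–Tween 80 added for a further 24 h at 37 °C. Read-out is MIC.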

[3] = tested on: Salmonella typhimurium; assay: Mutagenicity in Salmonella typhimurium TA98 at 500 ug/plate in absence of S9 fraction; assay type: toxicity, organism-based; conditions: salmonella enterica subsp. enterica serovar typhimurium
Outline: (§1)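 Direct plate incorporation with S. typhimurium TA98 on minimal glucose agar (Vogel-Bonner E, 40% glucose). Compounds in DMSO assayed in triplicate at doses starting from the highest non-toxic dose, with or without Aroclor-treated mouse liver S9. Controls: DMSO, 4-nitro-o-phenylenediamine (−S9), 2-aminofluorene (+S9). Revertants counted manually; mutagenic if ≥2× negative control at two consecutive doses.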

[4] = Selectivity index, ratio of IC50 for mouse J774.1 cells to MIC for Mycobacterium tuberculosis H37Rv; assay type: functional
Outline: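 Cytotoxicity: J774.1 macrophages in DMEM with 4 mM L-glutamine and 10% heat-inactivated FCS, seeded at 5 × 10^4/well, attached 48 h at 37 °C, 5% CO2. Exposed 48 h to 12.5–400.0 µM compound or vehicle. MTT at 0.1 mg/mL final for 3 h, formazan dissolved in DMSO/glycine buffer pH 10.5, A560 read. IC50 by linear regression, divided by the MIC against the same MTB strain.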

[5] = tested on: Salmonella typhimurium; assay: Mutagenicity in Salmonella typhimurium TA98 at 500 ug/plate in presence of S9 fraction; assay type: toxicity, organism-based; conditions: salmonella enterica subsp. enterica serovar typhimurium; outline: as §1
[6] = Selectivity index, ratio of IC50 for mouse J774.1 cells to IC50 for amastigote stage of Trypanosoma cruzi Tulahuen C4; assay type: toxicity; conditions: read-out: Ratio IC50
[7] = tested on: Trypanosoma cruzi; assay: Trypanosomicidal activity against amastigote stage of Trypanosoma cruzi Tulahuen C4 transfected with beta-D-galactosidase infected in african green monkey Vero cells assessed as growth inhibition incubated 5 days prior to beta-D-galactopyranoside addition measured after 4 to 5 hrs by colorimetric assay; assay type: functional, organism-based
Outline: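 VERO monolayer in phenol red-free RPMI 1640 with 10% FCS, infected with 5×10^4 LacZ-transfected Tulahuen C4 trypomastigotes/well, 24 h at 37 °C, 5% CO2. Compounds added for 5 days. CPRG substrate added, 4–5 h at 37 °C, A570. Actives (>50% inhibition) retested in duplicate at 10.0–0.16; IC50 by logarithmic regression versus untreated control.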

[8] = Cytotoxicity against mouse J774.1 cells assessed as cell viability after 48 hrs by MTT assay; assay type: cell-based; conditions: J774.1, 48 h
Outline: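 J774.1 macrophages in DMEM with 4 mM L-glutamine and 10% heat-inactivated FCS, 5×10^4 cells/well, attached 48 h at 37 °C, 5% CO2. Exposed 48 h to compounds (12.5–400.0 µM) or vehicle. MTT 0.1 mg/mL final, 3 h at 37 °C; formazan dissolved in DMSO/glycine buffer pH 10.5, A560. IC50 by linear regression versus solvent control.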

[9] = Selectivity index, ratio of IC50 for african green monkey Vero cells to IC50 for amastigote stage of Trypanosoma cruzi Tulahuen C4; assay type: toxicity, cell-based; conditions: read-out: Ratio IC50
[10] = tested on: Plasma; assay: Metabolic stability in human plasma at pH 3 at 40 uM after 3 hrs; assay type: ADME, cell-free; conditions: pH 3, 3 h
[11] = Aqueous stability of the compound in acetate buffer at pH 5 at 1 mM after 24 hrs by spectrophotometric analysis; assay type: physicochemical; conditions: pH 5, 24 h, 1000 µM
Outline: (§2)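 Compound from DMSO stock, 1 mM final in aqueous buffer (KCl·HCl pH 2, acetate pH 5, Tris·HCl pH 7.4 or 8.3), incubated 37 °C for 24 h. Absorbance spectrum 250–450 nm compared with a freshly prepared, unincubated solution. TLC of ethyl acetate extracts to confirm or exclude decomposition products.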

[12] = Aqueous stability of the compound in Tris.HCl buffer at pH 7.4 at 1 mM after 24 hrs by spectrophotometric analysis; assay type: physicochemical; conditions: pH 7.4, 24 h, 1000 µM; outline: as §2
[13] = Aqueous stability of the compound in KCl.HCl buffer at pH 2 at 1 mM after 24 hrs by spectrophotometric analysis; assay type: physicochemical; conditions: pH 2, 24 h, 1000 µM; outline: as §2
[14] = tested on: Salmonella typhimurium; assay: Mutagenicity in Salmonella typhimurium TA98 at 3.1 to 250 ug/plate in absence of S9 fraction; assay type: toxicity, organism-based; conditions: salmonella enterica subsp. enterica serovar typhimurium; outline: as §1
[15] = tested on: Salmonella typhimurium; assay: Mutagenicity in Salmonella typhimurium TA98 at 3.1 to 250 ug/plate in presence of S9 fraction; assay type: toxicity, organism-based; conditions: salmonella enterica subsp. enterica serovar typhimurium; outline: as §1
[16] = tested on: Salmonella typhimurium; assay: Mutagenicity in Salmonella typhimurium TA98 at 20 ug/plate in absence of S9 fraction; assay type: toxicity, organism-based; conditions: salmonella enterica subsp. enterica serovar typhimurium
Outline: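 TA98 direct plate incorporation on minimal glucose agar (Vogel-Bonner E, 40% glucose), without S9. Compounds in DMSO were run in triplicate, highest dose nontoxic to bacteria. 4-nitro-o-phenylenediamine (20.0 per plate) was the positive control and DMSO the negative. Revertants were counted manually. Mutagenic meant at least double the negative-control revertants at two consecutive doses. Values are means of two independent experiments.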

[17] = tested on: Salmonella typhimurium; assay: Mutagenicity in Salmonella typhimurium TA98 at 150 ug/plate in absence of S9 fraction; assay type: toxicity, organism-based; conditions: salmonella enterica subsp. enterica serovar typhimurium; outline: as §1
[18] = Aqueous stability of the compound in Tris.HCl buffer at pH 8.3 at 1 mM after 24 hrs by spectrophotometric analysis; assay type: physicochemical; conditions: pH 8.3, 24 h, 1000 µM; outline: as §2
[19] = tested on: Salmonella typhimurium; assay: Mutagenicity in Salmonella typhimurium TA98 at 150 ug/plate in presence of S9 fraction; assay type: toxicity, organism-based; conditions: salmonella enterica subsp. enterica serovar typhimurium; outline: as §1
[20] = Cytotoxicity against mouse J774.1 cells assessed as cell viability after 72 hrs by MTT assay; assay type: cell-based; conditions: J774.1, 72 h
[21] = Selectivity index, ratio of IC50 for mouse J774.1 cells to IC50 for axenic amastigote stage of Leishmania amazonensis MHOM/BR/76/LTB-012; assay type: toxicity; conditions: read-out: Ratio IC50
[22] = Ratio of compound IC50 to amphotericin B IC50 for mouse J774.1 cells; assay type: ADME; conditions: read-out: Ratio IC50
[23] = tested on: Leishmania amazonensis; assay: Leishmanicidal activity against axenic amastigote stage of Leishmania amazonensis MHOM/BR/76/LTB-012 assessed as growth inhibition after 72 hrs by MTT assay; assay type: functional, organism-based; conditions: MHOM/BR/76/LTB-012, 72 h
Outline: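 L. amazonensis axenic amastigotes (MHOM/BR/76/LTB-012), weekly passages in MAA/20 at 32 °C, 5% CO2. Seeded in 96-well plates; compounds in DMSO at 100 to 1 final, 72 h. MTT added for 4 h, stopped with 50% isopropanol–10% SDS, 30 min agitation at room temperature, A570. Triplicate; % inhibition versus control, IC50 from several concentrations.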

[24] = tested on: Salmonella typhimurium; assay: Mutagenicity in Salmonella typhimurium TA98 at 6.2 to 500 ug/plate in presence of S9 fraction; assay type: toxicity, organism-based; conditions: salmonella enterica subsp. enterica serovar typhimurium; outline: as §1
[25] = tested on: Salmonella typhimurium; assay: Mutagenicity in Salmonella typhimurium TA98 at 6.2 to 500 ug/plate in absence of S9 fraction; assay type: toxicity, organism-based; conditions: salmonella enterica subsp. enterica serovar typhimurium; outline: as §1
[26] = tested on: Salmonella typhimurium; assay: Mutagenicity in Salmonella typhimurium TA98 at 4.9 to 400 ug/plate in presence of S9 fraction; assay type: toxicity, organism-based; conditions: salmonella enterica subsp. enterica serovar typhimurium; outline: as §1
[27] = tested on: Salmonella typhimurium; assay: Mutagenicity in Salmonella typhimurium TA98 at 4.9 to 400 ug/plate in absence of S9 fraction; assay type: toxicity, organism-based; conditions: salmonella enterica subsp. enterica serovar typhimurium; outline: as §1

| Structure (SMILES) | IC50 [1] | MIC [2] | Selectivity Index [4] | selectivity ratio [6] | IC50 [7] | IC50 [8] | Stability [10] | Stability [11] | Stability [12] | Stability [13] | Stability [18] | selectivity ratio [21] | IC50 [23] | other results |
| --- | --- | --- | --- | --- | --- | --- | --- | --- | --- | --- | --- | --- | --- | --- |
| Cc1[nH]cnc1C(=O)N/N=C/c1ccc2no[n+]([O-])c2c1 | 172 µM | 43.7 µM (≈ 12.5 µg/mL) | 0.8 | < 1 | > 35 µM | 33.9 µM |  |  |  |  |  |  |  | Activity [3]: Toxic; Activity [5]: Toxic |
| Cc1nc2ccccn2c1C(=O)N/N=C/c1c(-c2ccccc2)no[n+]1[O-] | 5 µM | 17.3 µM (≈ 6.27 µg/mL) | 3.2 | 62 | 0.91 µM | 56.2 µM | Stable | Stable | Stable | Stable |  |  |  | selectivity ratio [9]: 12; Activity [14]: Non-toxic; Activity [15]: Non-toxic |
| Nc1ccc([N+](=O)[O-])cc1N |  |  |  |  |  |  |  |  |  |  |  |  |  | Activity [16]: Toxic |
| O=C(N/N=C/c1ccc2no[n+]([O-])c2c1)c1ccncc1 | 33.4 µM | 0.35 µM (≈ 0.0991 µg/mL) | 385 | 24 | 5.6 µM | 135 µM | Stable | Stable | Stable | Stable | Stable |  |  | selectivity ratio [9]: 2.5; Activity [17]: Toxic; Activity [19]: Toxic |
| C[C@@H]1[C@H](O)[C@@H](C)/C=C/C=C/C=C/C=C/C=C/C=C/C=C/[C@H](O[C@@H]2O[C@H](C)[C@@H](O)[C@H](N)[C@@H]2O)C[C@@H]2O[C@](O)(C[C@@H](O)C[C@@H](O)[C@H](O)CC[C@@H](O)C[C@@H](O)CC(=O)O[C@H]1C)C[C@H](O)[C@H]2C(=O)O [AMPHOTERICIN B] |  |  |  |  |  |  |  |  |  |  |  | 4.7 |  | IC50 [20]: 0.52 µM |
| O=C(N/N=C/c1ccc2no[n+]([O-])c2c1)c1cnn(-c2ccccc2)c1 | 29.5 µM | > 17.9 µM | <2 |  | > 30.9 µM | 37.1 µM |  |  |  |  |  | 27 | 1.4 µM | selectivity ratio [22]: 5 |
| O=C(N/N=C/c1ccc2no[n+]([O-])c2c1)c1ccc2c(c1)OCO2 | 50 µM | > 76.7 µM | <2 | < 5 | > 28.4 µM | 174 µM |  |  |  |  |  | 134 | 1.3 µM | Activity [24]: Non-toxic; Activity [25]: Non-toxic; selectivity ratio [22]: 28.5 |
| Cc1c(/C=N/NC(=O)c2ccncc2)no[n+]1[O-] | > 300 µM | 1.6 µM (≈ 0.396 µg/mL) | >250 |  | > 40.5 µM | > 400 µM | Stable | Stable | Stable | Stable | Stable | > 16 | 25.3 µM | Activity [24]: Non-toxic; Activity [25]: Non-toxic |
| O=C(N/N=C/c1c(-c2ccccc2)no[n+]1[O-])c1ccncc1 | 11 µM | 0.6 µM (≈ 0.186 µg/mL) | >667 | > 63 | 6.4 µM | > 400 µM | Stable | Stable | Stable | Stable | Stable |  |  | selectivity ratio [9]: 2.5; Activity [26]: Non-toxic; Activity [27]: Non-toxic |
| O=C(N/N=C/c1c(-c2ccccc2)no[n+]1[O-])c1ccc2c(c1)OCO2 | 50 µM | > 71 µM | <2 | > 5 | < 30.7 µM | 162 µM | Stable | Stable | Stable | Stable | Stable |  |  | Activity [14]: Non-toxic; Activity [15]: Non-toxic |
| COc1cc(/C=N/NC(=O)c2no[n+]([O-])c2C)ccc1O |  | > 85.6 µM |  |  |  | > 400 µM |  |  |  |  |  | > 235 | 1.7 µM | Activity [24]: Non-toxic; Activity [25]: Non-toxic; selectivity ratio [22]: 50 |
